Assay outcomes from PubChem BioAssay.
SUMO1 PPI mod: SUMO1-SIM interaction modulation | P63165 | SUMO1 binding to a labelled peptide, TR-FRET, 1 h | inhibition, % at 20 µM | 360,000 compounds, 0.33% hits | AID 602429; in the data active = inhibition above about 37%
Target sequence (P63165 whole entry, looked up): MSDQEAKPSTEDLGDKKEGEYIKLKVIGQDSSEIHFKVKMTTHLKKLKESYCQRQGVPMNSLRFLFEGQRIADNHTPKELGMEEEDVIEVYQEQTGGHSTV
DNMT1 block: inhibitors of human DNMT1. inhibition (reported as % activation of signal), % at 10 µM. AID 588458. DNMT1 molecular beacon, Hinp1I cleavage, fluorescence. P26358. 360,000 compounds, 0.83% hits; in the data active = inhibition above about 50%
STEP inh: inhibitors of human striatal-enriched phosphatase STEP; recombinant STEP, OMFP fluorogenic substrate, fluorescence; P54829; inhibition, % at 20 µM; 360,000 compounds, 0.25% hits;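 active = inhibition at 20 µM, scaled per plate between control wells, above about 37%, limit read from the data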;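 also: 0% = DMSO with enzyme and substrate and 100% = substrate only without enzyme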
Target sequence (P54829 whole entry, looked up): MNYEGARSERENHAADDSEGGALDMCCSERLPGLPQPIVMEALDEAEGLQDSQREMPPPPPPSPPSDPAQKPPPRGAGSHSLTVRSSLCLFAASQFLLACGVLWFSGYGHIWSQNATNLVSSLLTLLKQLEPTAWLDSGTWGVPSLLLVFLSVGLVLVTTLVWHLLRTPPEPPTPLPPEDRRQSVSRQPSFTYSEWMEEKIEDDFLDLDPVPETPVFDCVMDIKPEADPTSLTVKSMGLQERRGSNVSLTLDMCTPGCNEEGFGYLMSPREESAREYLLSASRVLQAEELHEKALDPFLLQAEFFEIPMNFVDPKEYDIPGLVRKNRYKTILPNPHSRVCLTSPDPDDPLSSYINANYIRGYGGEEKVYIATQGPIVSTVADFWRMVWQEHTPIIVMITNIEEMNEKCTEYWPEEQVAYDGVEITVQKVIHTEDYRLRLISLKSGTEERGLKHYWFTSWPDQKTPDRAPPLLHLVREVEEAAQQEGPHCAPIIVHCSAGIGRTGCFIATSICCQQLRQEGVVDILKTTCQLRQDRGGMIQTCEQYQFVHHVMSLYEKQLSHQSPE
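material = STEP tyrosine phosphatase | reagent = fluorogenic phosphatase substrate OMFP at 25 µM final | doses = single compound dose of 20 µM, 1% DMSO final | schedule = 20 min reaction, room temperature, in the dark | measured by = fluorescence, 480/540 nm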
Scp1 inh: inhibitors of human Scp-1 phosphatase | Q9GZU7 | Recombinant Scp1, phosphopeptide, malachite green phosphate absorbance | inhibition, % at 20 µM | 340,000 compounds, 0.88% hits | AID 493091;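 active = inhibition above about 50% at 20 µM, limit read from the data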;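 also: plate controls were DMSO wells with enzyme for no effect and wells lacking enzyme for full effect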
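Assay system: SCP-1 catalytic fragment, aa 76-261 | Buffer or medium: Tris acetate buffer pH 5.5 with MgCl2 and Tween-20 | Compound: One concentration, 20 µM, with 1.0% DMSO | Also added: Phospho 17-mer peptide substrate | Signal: Absorbance at 630 nm | Incubation: 45 min enzyme reaction at room temperature | Measure: % inhibition of SCP-1 phosphate liberation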
HKDC1 inhibitor: inhibitors of human hexokinase HKDC1 | recombinant HKDC1, G6PDH/diaphorase resazurin coupled fluorescence | inhibition, % at 20 µM | 340,000 compounds, 0.16% hits;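 active = inhibition above about 35% when tested at 20 µM, limit read from the data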;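 also: plate controls were DMSO wells with enzyme for no effect and DMSO wells lacking enzyme for full effect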
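Material – in-house recombinant HK5 (HKDC1) enzyme · Quantity – HKDC1 at 5 µg/mL · Buffer or medium – pH 8.0 Tris buffer with 10 mM MgCl2 · Reagent – glucose with 1 mM ATP · Dosing – single 20 µM dose · Times – reaction time 90 min, room temperature, protected from light · Technique – resorufin fluorescence at 613 nm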
LMPTP inh: LMPTP (human) inhibition; recombinant LMPTP-A, OMFP fluorogenic substrate, fluorescence intensity; 360,000 compounds, 0.22% hits; inhibition, % at 20 µM; P24666; AID 651560;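 active = compounds that cut the enzyme signal by at least half of the control window in the single-dose screen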;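 also: plate controls were DMSO wells with enzyme plus substrate for no effect and substrate without enzyme for full effect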
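Test system: LMPTP-A phosphatase enzyme; input: 0.625 nM LMPTP-A final; reagent: OMFP substrate, 400 µM final; compound dosing: 20 µM single dose, 3% DMSO; incubation: 50 min dark incubation at room temperature; measured by: endpoint fluorescence intensity from OMFP dephosphorylation; measure: % inhibition relative to no-enzyme and uninhibited control wells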
Beacon interf DR: beacon fluorescence artifact, dose response counter-screen. AID 602382. shares compounds with DNMT1 block. IC50, µM. 200 tested, under 10 active. molecular beacon fluorescence, spectral interference counter-screen; call rule not given here
DNMT1 inh conf: DNMT1 inhibition confirmation, single concentration | 2,300 compounds, 8% hits | shares compounds with DNMT1 block | DNMT1 molecular beacon HinP1I cleavage, fluorescence | inhibition, % at 10 µM;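 active = average inhibition of at least 30% in the single-concentration confirmation test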
DNMT1 interf: counter-screen for DNMT1 inhibitors: spectral interference; shares compounds with DNMT1 block; DNMT1 molecular beacon spectral interference counterscreen, fluorescence 485/520; activation (fluorescence interference), % at 10 µM; 2,300 compounds, 1% hits;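 active = activation of at least 30% at 10 µM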;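 also: DNMT1 catalytic domain with a HinP1I cleavage step and a FAM/dabcyl DNA beacon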
* = called active by the depositor; x = not tested or not shown. Most compounds without a hit are left out; they make up all but 1.8% or so of the library.

SMILES	SUMO1 PPI mod	DNMT1 block	STEP inh	Scp1 inh	HKDC1 inhibitor	LMPTP inh	DNMT1 inh conf	DNMT1 interf	others
Cc1cc(C)n(CCN(C)C(=O)c2cc(COc3c(F)cccc3F)on2)n1	1	51*	0	-8	2	-1	0	3
Cc1cc(C)c2c(N)c3ccccc3nc2n1	-25	67*	1	-7	-6	10	26	4
Cc1cccn2c(=O)c3cc(C#N)c(=N)n(CCCN4CCOCC4)c3nc12	-4	3	4	1	2	6	x	x
O=S(=O)(NC1CCCCC1Nc1ccc(Cl)cc1)c1ccccc1 (stereo not drawn)	0	73*	1	-7	2	1	1	4
O=C(/C=C/c1ccc([N+](=O)[O-])cc1)/C=C/c1ccco1	12	91*	6	x	x	20	5	3
CCOC(=O)c1c2ccc(OCC(=O)N/N=C/c3ccc(C)cc3)cc2n2ccccc12	3	72*	2	6	2	2	5	-2
COc1ccccc1Nc1cc2cc(Br)ccc2c(=O)[nH]1	23	69*	17	11	5	9	0	3
CC1(C)CCCN(C(=O)c2coc(=O)c(Br)c2)C1	3	87*	97*	96*	31	54*	103*	-4	Beacon interf DR=>99
CCOc1cc(/C=C2/C(=N)N3N=C(C)SC3=NC2=O)ccc1OS(=O)(=O)c1ccc(C)cc1	19	75*	-1	-9	13	1	9	1
Cc1cc(C)c(C)c(S(=O)(=O)N2CCN(c3ncnc4ccccc34)CC2)c1C	7	75*	6	5	6	9	0	2
CC1CCN(C(=O)CSc2nc3c(c(=O)n2C)SC(C)C3)CC1 (stereo not drawn)	1	67*	1	-5	2	-1	7	9
Cc1ccc(C(=O)NCCNc2nc3cc(C)c(C)cc3cc2C)cc1	24	56*	3	5	13	1	6	1
CSC1=NSC2=NC(=O)/C(=C/c3coc4ccc(O)cc4c3=O)C(=N)N12	42*	82*	-80	22	14	6	13	-3
Cc1cc(NC(=O)C(C)SCC(=O)Nc2ccc(Br)cc2Br)no1 (stereo not drawn)	-1	1	-1	-6	-1	-1	x	x
Clc1ccc(Oc2ncnc3oc(-c4ccccc4)cc23)cc1	12	56*	3	-3	-7	0	2	4
O=C(COC(=O)c1cc(=O)[nH]c2ccccc12)NC1CCCCCCC1	-10	2	7	-5	1	0	x	x
CCOCCCNC(=O)C1CCN(S(=O)(=O)N2CCCC2)CC1	1	72*	-2	-6	-9	1	3	4
CCN(CC)c1ccc2cc(-c3nnc(-c4ccncc4)o3)c(=O)oc2c1	-6	136*	-190	-4	18	6	88*	61*
COc1ccc2ccccc2c1C(O)c1nccn1C (stereo not drawn)	-19	62*	-20	-14	10	-1	0	2
COc1ccc(OC)c(NC(=O)CN2C(=O)C(=O)N(Cc3ccccc3)C2=O)c1	-6	-3	0	-6	-2	0	x	x
Cc1cc(N/N=C/c2ccc(O)cc2O)nc(-c2ccccc2O)n1	12	-30	-11	-8	-10	3	x	x
Cc1nn(CCc2nn[nH]n2)c2nc(C(F)(F)F)cc(C(F)(F)F)c12	1	1	-6	-7	12	1	x	x
O=C(CN1C(=O)/C(=C/c2ccco2)SC1=S)NC1CCS(=O)(=O)C1 (stereo not drawn)	31	76*	45*	58*	4	7	3	-1
CC1(C(=O)NS(=O)(=O)Cc2cccc(Cl)c2)CCN1C(=O)c1ccc(C2CCCCC2)cc1 (stereo not drawn)	5	78*	0	x	x	-1	4	3
C/C(=N/NC(=O)CNC(=O)c1cccc(F)c1)c1ccc2c(c1)CCCC2	0	1	-3	-3	-2	1	x	x
SMILES	SUMO1 PPI mod	DNMT1 block	STEP inh	Scp1 inh	HKDC1 inhibitor	LMPTP inh	DNMT1 inh conf	DNMT1 interf	others
Cc1cc(NC(=O)C2(C)CCN2C(C)C)c2ccccc2n1 (stereo not drawn)	1	0	0	x	x	1	x	x
CCCCc1cc(=O)oc2cc(C)c(CN3CCCC3)c(O)c12	27	96*	-2	0	11	3	3	7
COC(=O)c1cc(-c2ccc(Br)cc2)c2c(=O)n(C)c(=O)n(C)c2n1	5	18	-3	1	0	-1	x	x
C=C[C@](C)(CC[C@@]1(C)C(C)CC(OC2OC(C)C(OC3OC(COC(C)=O)C(O)C(O)C3O)C(O)C2O)[C@@]2(C)C(C)=CCCC12)OC1OC(C)C(O[C@@H]2O[C@@H](C)C(O)C(O)[C@H]2O)C(O)C1O (stereo partly drawn)	8	-2	-4	-8	-4	-1	x	x
CSc1nnc(-c2ccco2)c(-c2ccco2)n1	22	95*	3	47	15	5	2	4
Cn1c(=O)c2cc(NC(=O)Cc3ccccc3F)ccc2n1Cc1ccc(Cl)cc1	0	-14	1	x	x	2	x	x
CCn1c(C)cc(C=C2C(=O)c3ccccc3C2=O)c1C	-19	-12	0	-7	-3	4	x	x
O=C(CCCOc1ccc(Cl)cc1Cl)NNC(=O)c1ccc(NC(=O)c2ccccc2)cc1	0	73*	6	41	1	69*	0	-2
O=C(Cn1c(=O)oc2ccccc21)Nc1ccc(Br)cc1	6	2	1	-2	-3	1	x	x
CN(C(=O)c1ccc(-c2nn(C)c(=O)c3ccccc23)cc1)C1CCCCC1	-4	2	2	0	1	2	x	x
O=C(N/N=C/c1cn(Cc2cccc(F)c2)c2ccccc12)c1cc(O)cc(O)c1	53*	93*	98*	77*	20	43	121*	0	Beacon interf DR=>99
